Holding throughout (format): functional
In assay [1] the test system is Mus musculus. Nature of the assay: Anticonvulsive activity against picrotoxin-induced (6 mg/kg sc) convulsions in mice, time of death. The procedure, abridged:
(§1)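 Male CFLP mice (25–35 g), 10 per group. Peptides in physiological saline given ip at 0.8 μmol/kg (1 mg/kg for CCK-8) 10 min before picrotoxin 6 mg/kg sc. Latency to first tonic seizure and time of death recorded over 60 min; a score of 60 is given if neither occurs. Percentage prolongation of mean saline-control latency is expressed relative to CCK-8. Student's t test vs saline controls.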

For assay [2], the system named is Mus musculus. Nature of the assay: Anticonvulsive potency against picrotoxin induced (6 mg/kg sc) convulsions in mice, first tonic seizure. The procedure, abridged: as §1
The species named for assay [3] is Oryctolagus cuniculus. Description: Compound was evaluated for cholecystokinin activity measured in isolated rabbit gallbladder strips (in vitro). The procedure, abridged:
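Tension changes recorded with a force-displacement transducer. Dose-response curves were run for CCK-8 and each analogue, with five determinations per compound. ED50 and maximal response came from direct observation and a Dowd-Riggs linear transformation. Activity is relative to CCK-8 (100%), reported as mean ± SEM.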

Assay [4] has as its system Rattus norvegicus. Nature of the assay: Compound was evaluated for (in vivo) gastrin like activity measured on perfused rat stomach after intravenous administration. The method, boiled down:
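Male Wistar rats (~250 g), perfused stomach; peptides given iv in physiological saline at 10, 20, 40, 80, 160 and 320 ng; secreted HCl measured by conductometric titration. Pentagastrin standard at 10–80 ng, taken as 100%. Relative potency expressed as a percentage; 10 animals per compound; detection limit 1–2% of pentagastrin.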

The source of these data is ChEMBL document CHEMBL1122682, “Synthesis of potent heptapeptide analogues of cholecystokinin” (1984).

*1 amine or outer side, *2 acyl side, *3 side chain or, on linkers, in order; H or OH if unused. Where a SMILES comes first, the peptide text is derived from it. [ ]: non-standard residue; d: D form. X1 = O=C([C@@H]1C[C@@H](OS(=O)(=O)O)CN1[*:1])[*:2]; Thr(SO3H) = C[C@@H](OS(=O)(=O)O)[C@H](N)C(=O)O; sY = N[C@@H](Cc1ccc(OS(=O)(=O)O)cc1)C(=O)O

For the compound `CSCC[C@H](NC(=O)[C@H](Cc1ccc(OS(=O)(=O)[O-])cc1)NC(C)=O)C(=O)NCC(=O)N[C@H](Cc1c[nH]c2ccccc12)C(=O)N[C@@H](CCSC)C(=O)N[C@@H](CC(=O)O)C(=O)N[C@@H](Cc1ccccc1)C(N)=O.[Na+]`, the Activity in assay [1] was 45%; in assay [2], 65%; in assay [3], 0.7%; in assay [4] it was 0%.

Take `CSCC[C@H](NC(=O)[C@H](Cc1c[nH]c2ccccc12)NC(=O)[C@@H](C)NC(=O)[C@H](CCSC)NC(=O)[C@H](Cc1ccc(OS(=O)(=O)[O-])cc1)NC(C)=O)C(=O)N[C@@H](CC(=O)O)C(=O)N[C@@H](Cc1ccccc1)C(N)=O.[Na+]`: the Activity in assay [1] came to 115%; in assay [2], 100%; in assay [3] it was 40%; in assay [4], 0%.

In the case of `CSCC[C@H](NC(=O)[C@H](Cc1ccc(O)cc1)NC(C)=O)C(=O)NCC(=O)N[C@@H](Cc1c[nH]c2ccccc12)C(=O)N[C@@H](CCSC)C(=O)N[C@@H](COS(=O)(=O)[O-])C(=O)N[C@@H](Cc1ccccc1)C(N)=O.[Na+]`, the results for the Activity in assay [3] and in assay [4] were 0.3% and 40%, respectively.

In the case of `CSCC[C@H](NC(=O)[C@H](Cc1ccc(OS(=O)(=O)[O-])cc1)NC(C)=O)C(=O)NCC(=O)N[C@@H](Cc1c[nH]c2ccccc12)C(=O)N[C@@H](CCSC)C(=O)N[C@@H](COS(=O)(=O)[O-])C(=O)N[C@@H](Cc1ccccc1)C(N)=O.[Na+].[Na+]`, the Activity in assay [1] was found to be 121%; in assay [2] it was 66%; in assay [3], 190%; in assay [4], 0%.

As for `CSCC[C@H](NC(=O)[C@H](Cc1ccc(OS(=O)(=O)[O-])cc1)NC(C)=O)C(=O)NCC(=O)N[C@@H](Cc1c[nH]c2ccccc12)C(=O)N[C@H](CCSC)C(=O)N[C@@H](CC(=O)O)C(=O)N[C@@H](Cc1ccccc1)C(N)=O.[Na+]`, the Activity in assay [1] came out at 0%; in assay [2], 21%; in assay [3], 0.6%; in assay [4] it was 0%.

For `CSCC[C@H](NC(=O)[C@H](Cc1ccc(O)cc1)NC(C)=O)C(=O)NCC(=O)N[C@@H](Cc1c[nH]c2ccccc12)C(=O)N[C@@H](CCSC)C(=O)N[C@H](C(=O)N[C@@H](Cc1ccccc1)C(N)=O)[C@@H](C)OS(=O)(=O)[O-].[Na+]` (Ac-YMGWM[Thr(SO3H)]F-NH2), the Activity was found to be 0.2% in assay [3] and 25% in assay [4].

Take `CSCC[C@H](NC(=O)[C@H](Cc1ccc(O)cc1)NC(C)=O)C(=O)NCC(=O)N[C@@H](Cc1c[nH]c2ccccc12)C(=O)N[C@@H](CCSC)C(=O)N1C[C@H](OS(=O)(=O)[O-])C[C@H]1C(=O)N[C@@H](Cc1ccccc1)C(N)=O.[Na+]` (Ac-YMGWM[X1]F-NH2): the results for the Activity in assay [3] and in assay [4] were 0.3% and 0%, respectively.

`CSCC[C@H](NC(=O)[C@H](Cc1ccc(OS(=O)(=O)[O-])cc1)NC(C)=O)C(=O)NCC(=O)N[C@@H](Cc1c[nH]c2ccccc12)C(=O)N[C@@H](CCSC)C(=O)N[C@H](C(=O)N[C@@H](Cc1ccccc1)C(N)=O)[C@@H](C)OS(=O)(=O)[O-].[Na+].[Na+]` (Ac-[sY]MGWM[Thr(SO3H)]F-NH2): the Activity is 115% in assay [1], 146% in assay [2], 166% in assay [3] and 0% in assay [4].

As to `CSCC[C@H](NC(=O)[C@H](Cc1ccc(OS(=O)(=O)[O-])cc1)NC(C)=O)C(=O)NCC(=O)N[C@@H](Cc1c[nH]c2ccccc12)C(=O)N[C@@H](CCSC)C(=O)N1C[C@H](OS(=O)(=O)[O-])C[C@H]1C(=O)N[C@@H](Cc1ccccc1)C(N)=O.[Na+].[Na+]` (Ac-[sY]MGWM[X1]F-NH2), the Activity was 121% in assay [1], 79% in assay [2], 300% in assay [3] and 0% in assay [4].

Consider `CSCC[C@H](NC(=O)[C@H](Cc1ccc(OS(=O)(=O)O)cc1)NC(=O)[C@@H](N)CC(=O)O)C(=O)NCC(=O)N[C@@H](Cc1c[nH]c2ccccc12)C(=O)N[C@@H](CCSC)C(=O)N[C@@H](CC(=O)O)C(=O)N[C@@H](Cc1ccccc1)C(N)=O` [SINCALIDE], for which the Activity in assay [1] was 100%; in assay [2], 100%; in assay [3], 100%; in assay [4] it was 0%.

With H-GWMDF-NH2, the Activity amounted to 38% in assay [1], 62% in assay [2], 0% in assay [3] and 100% in assay [4].
